Activity and IC50 data for 35 compounds are collected here from ChEMBL document CHEMBL1152134, “Synthetic chalcones as efficient inhibitors of Mycobacterium tuberculosis protein tyrosine phosphatase PtpA” (Bioorg Med Chem Lett, 2008).

Molecules are shown by their SMILES. pIC50: −log10 of the molar value.

The target in the first assay is T1, Low molecular weight protein-tyrosine phosphatase A (Mycobacterium tuberculosis) (UniProt P9WIA1).
T1 sequence (whole entry): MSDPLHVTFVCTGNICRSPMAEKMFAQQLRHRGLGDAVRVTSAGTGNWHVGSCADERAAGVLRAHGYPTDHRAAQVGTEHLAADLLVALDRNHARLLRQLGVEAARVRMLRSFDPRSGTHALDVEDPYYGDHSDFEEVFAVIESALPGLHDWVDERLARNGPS
Kind of assay: Inhibition of Mycobacterium tuberculosis recombinant protein tyrosine phosphatase assessed as enzyme activity at 25 uM. Also noted: scale not given: the % may be the effect or the level left. In outline: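 His-tagged recombinant M. tuberculosis PtpA expressed from pET28a. Compound diluted in 25 mM bis-Tris–HCl pH 8.0, 20 mM imidazole pH 7.0, 40 mM DTT and 40 mM pNPP substrate; enzyme added to start. Incubated 20 min at 37 °C, absorbance at 410 nm read every 2 min. Controls: no enzyme; enzyme with DMSO. Percent activity averaged from two experiments in triplicate.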
Regarding `O=C(/C=C/c1ccc2c(c1)OCO2)c1ccccc1`, the Activity amounted to 103%. As for `COc1cc(OC)c(C(=O)/C=C/c2ccc(Cl)c(Cl)c2)c(OC)c1`, the Activity was found to be 99%. In the case of `COc1ccc(OC)c(C(=O)/C=C/c2ccc3c(c2)OCO3)c1`, the Activity is 91.3%. Still for that read-out and setting: with `O=C(/C=C/c1ccc2c(c1)OCO2)c1cccc([N+](=O)[O-])c1` the figure was 74%; with `O=C(/C=C/c1ccc2ccccc2c1)c1ccc(Br)cc1`, 89.2%.

With `COc1cc(OC)c(C(=O)/C=C/c2cccc([N+](=O)[O-])c2)c(OC)c1`, the Activity amounted to 100%.

As for `O=C(/C=C/c1cccc2ccccc12)c1ccccc1O`, the Activity was 24%. For `COc1cc(OC)c(C(=O)/C=C/c2ccc3ccccc3c2)c(OC)c1`, the Activity was 104%. The same measure, in the same setting: to `COc1ccc(C(=O)/C=C/c2ccc3ccccc3c2)cc1OC` belongs 31.5%; to `O=C(/C=C/c1ccc2c(c1)OCO2)c1ccccc1O`, 103%. As for `O=C(/C=C/c1cccc2ccccc12)c1ccccc1`, the Activity worked out at 62.7%. For `COc1ccc(OC)c(C(=O)/C=C/c2ccc3ccccc3c2)c1`, the Activity was found to be 42.5%. Regarding `O=C(/C=C/c1cccc2ccccc12)c1ccc([N+](=O)[O-])cc1`, the Activity was determined as 82%. On to `O=C(/C=C/c1cccc2ccccc12)c1cccc([N+](=O)[O-])c1`, for which the Activity was 88%. For `COc1ccc(C(=O)/C=C/c2cccc3ccccc23)cc1`, the Activity is 82.4%.

Take `COc1ccc(C(=O)/C=C/c2ccc3c(c2)OCO3)cc1`: the Activity came to 94%. As for `COc1ccc(C(=O)/C=C/c2cccc3ccccc23)c(OC)c1`, the Activity was determined as 80%.

In the case of `O=C(/C=C/c1ccc2ccccc2c1)c1ccc([N+](=O)[O-])cc1`, the Activity amounted to 89%. On the same count and under the same terms, to `COc1cc(C(=O)/C=C/c2ccc3ccccc3c2)cc(OC)c1OC` belongs 109%; to `COc1cc(C(=O)/C=C/c2ccc3c(c2)OCO3)ccc1O`, 80%; to `COC1C=C(C(=O)/C=C/c2ccc3ccccc3c2)C=CC1O` (centres undefined), 61%. Consider `COc1cc(O)c(C(=O)/C=C/c2cccc([N+](=O)[O-])c2)c(OC)c1`, for which the Activity amounted to 92%. With `COc1cc(O)c(C(=O)/C=C/c2cccc3ccccc23)c(OC)c1`, the Activity worked out at 84.4%. On the same count and under the same terms, with `COc1cc(C(=O)/C=C/c2ccc3c(c2)OCO3)cc(OC)c1OC` the figure was 82.4%; with `O=C(/C=C/c1ccc2c(c1)OCO2)c1ccc(Br)cc1`, 86%. Same read-out and setting: to `COc1cc(OC)c(C(=O)/C=C/c2cccc(Cl)c2)c(OC)c1` belongs 98%; to `O=C(/C=C/c1cccc2ccccc12)c1ccc(Br)cc1`, 75%; to `COc1cc(C(=O)/C=C/c2cccc3ccccc23)cc(OC)c1OC`, 102%. On the same count and under the same terms, with `O=C(/C=C/c1ccc2ccccc2c1)c1cccc([N+](=O)[O-])c1` the figure was 84%. On to `COc1cc(O)c(C(=O)/C=C/c2cccc(Cl)c2)c(OC)c1`, for which the Activity worked out at 87%. Turning to `O=C(/C=C/c1cccc2ccccc12)c1cccc(O)c1`, the Activity was 79.5%. Still for that read-out and setting: with `O=C(/C=C/c1ccc2ccccc2c1)c1ccccc1O` the figure was 74.6%. `COc1ccc(OC)c(C(=O)/C=C/c2cccc3ccccc23)c1`: the Activity amounted to 54%. Take `O=C(/C=C/c1ccc2c(c1)OCO2)c1ccc([N+](=O)[O-])cc1`: the Activity came out at 80.5%. On to `COc1ccc(C(=O)/C=C/c2ccc3c(c2)OCO3)cc1OC`, for which the Activity was 99%.

The target of a further assay is T2, Low molecular weight protein-tyrosine phosphatase A (Mycobacterium tuberculosis, UniProt P9WIA1).
T2 sequence (P9WIA1 whole entry): T1 sequence (whole entry)
Kind of assay: Inhibition of Mycobacterium tuberculosis recombinant protein tyrosine phosphatase.
With `O=C(/C=C/c1cccc2ccccc12)c1ccccc1O`, the negative logarithm of the IC50 (pIC50) (usually the IC50 on a negative log10 scale, so that one unit is a factor of ten) is 4.29. For the compound `COc1ccc(C(=O)/C=C/c2ccc3ccccc3c2)cc1OC`, the negative-log IC50 (pIC50) was 4.64. Take `COc1ccc(OC)c(C(=O)/C=C/c2ccc3ccccc3c2)c1`: the pIC50 is 5.08. The same measure, in the same setting: to `COc1ccc(OC)c(C(=O)/C=C/c2cccc3ccccc23)c1` belongs 4.40.
